Structures are written as SMILES. Active and inactive are the calls of the source. The calls are words filed in the database; no cut-off is given here.

Experimental findings from ChEMBL document CHEMBL4732095, “Novel naphthylamide derivatives as dual-target antifungal inhibitors: Design, synthesis and biological evaluation” (Eur J Med Chem, 2021) are described below.

Series [1] concerns Candida albicans SC5314. Briefly: Inhibition of SE/CYP51 in Candida albicans ATCC SC5314 assessed as unknown sterol level at 0.5 ug/ml incubated for 48 hrs by LC/MS analysis (reference value: 3.5 %). The arrangement: scale not given: the % may be the effect or the level left. The note with it: dose 0.5 µg/ml. In short, it runs like this:
(§1)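 C. albicans SC5314 cells exposed to compound at 0.125, 0.5 or 4 μg/mL for 48 h, alongside untreated, fluconazole and naftifine controls. Sterols (ergosterol, squalene, lanosterol, eburicol, unknown) analysed by LC-MS. Each component expressed as percentage of total sterols from peak area ratios.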

Series [2] can be described thus: Toxicity in mouse infected with Candida albicans SC5314 assessed as change in lung morphology administered via abdomen for 7 days by H and E staining based histological analysis. The note with it: in vivo, ip, 168 h, time 7 day. The method, boiled down:
(§2)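 Mice infected with C. albicans SC5314 by subcutaneous abdominal injection, then randomized into saline, and two compound-treated groups. Treatment given by abdominal injection for 7 days, with body weight monitored. Heart, liver, spleen, lung, kidney and infected abdominal tissue harvested for H&E histology.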

In series [3] the test system is Candida albicans SC5314. Briefly: Inhibition of SE/CYP51 in Candida albicans ATCC SC5314 assessed as squalene level at 0.5 ug/ml incubated for 48 hrs by LC/MS analysis. Also on record: scale not given: the % may be the effect or the level left. The note with it: dose 0.5 µg/ml. The method, boiled down: as §1
The test system of another series is Aspergillus fumigatus. Kind of series: Antifungal activity against Aspergillus fumigatus KM8001 assessed as inhibition of microbial growth by NCCLS protocol based method. In kind it is functional. The method, boiled down:
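Broth MIC50 determined following NCCLS guidelines in Sabouraud medium, with fungal suspension in 24-well format. Compound tested at 0.0625, 0.125, 0.5, 1, 2, 4, 8 and 16 μg/mL. Plates cultured statically at 35 °C. MIC50 is the lowest concentration giving 50% growth inhibition. Naftifine and fluconazole served as positive controls.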

The subject of series [4] is Candida albicans SC5314. Briefly: Inhibition of SE/CYP51 in Candida albicans ATCC SC5314 assessed as ergosterol level at […] ug/ml incubated for 48 hrs by LC/MS analysis (reference value: 95.1 %). Also on record: scale not given: the % may be the effect or the level left. To be noted: dose 0.125 µg/ml.
The subject of series [5] is Candida albicans SC5314. Briefly: Inhibition of SE/CYP51 in Candida albicans ATCC SC5314 assessed as lanosterol level at 4 ug/ml incubated for 48 hrs by LC/MS analysis. Also on record: scale not given: the % may be the effect or the level left. To be noted: dose 4.0 µg/ml. The method, boiled down:
as §1

The test system of series [6] is Candida albicans. Briefly: Antifungal activity against fluconazole-resistant Candida albicans 901 assessed as inhibition of microbial growth by NCCLS protocol based method. In kind it is functional.
Series [7] in a line: Hepatotoxicity in mouse infected with Candida albicans SC5314 assessed as effect on aspartate aminotransferase level in plasma administered via abdomen for 7 days (reference value: 104.7 +/- 5.2 IU/L). It is filed as toxicity. The note with it: ip, 168 h, time 7 day.
Series [8] has as its system Candida albicans SC5314. Kind of series: Inhibition of SE/CYP51 in Candida albicans ATCC SC5314 assessed as ergosterol level at 4 ug/ml incubated for 48 hrs by LC/MS analysis (reference value: 95.1 %). Also on record: scale not given: the % may be the effect or the level left. To be noted: dose 4.0 µg/ml. In short, it runs like this: as §1
The test system of series [9] is Candida albicans. Kind of series: Antifungal activity against Candida albicans ATCC SC5314 assessed as reduction in size of fungal cells (reference value: 8.29 micrometer). In kind it is functional.
The test system of series [10] is Candida albicans. Briefly: Antifungal activity against fluconazole-resistant Candida albicans 17# assessed as inhibition of microbial growth by NCCLS protocol based method. In kind it is functional.
Series [11] deals with Candida albicans SC5314. Briefly: Inhibition of SE/CYP51 in Candida albicans ATCC SC5314 assessed as lanosterol level at 0.125 ug/ml incubated for 48 hrs by LC/MS analysis. To be noted: dose 0.125 µg/ml. The arrangement: scale not given: the % may be the effect or the level left. In short, it runs like this:
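C. albicans ATCC SC5314 cells exposed to drug at 0.125, 0.5 or 4 μg/mL for 48 h, alongside an untreated control. Sterols were extracted and analysed by LC-MS. Ergosterol, squalene, lanosterol, eburicol and unknown sterols are each given as % of total sterols, calculated from the peak area ratio of each component.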

The nature of series [12]: Toxicity in mouse infected with Candida albicans SC5314 assessed as change in kidney morphology administered via abdomen for 7 days by H and E staining based histological analysis. To be noted: in vivo, ip, 168 h, time 7 day. In short, it runs like this:
as §2

The test system of series [13] is Candida albicans. Kind of series: Antifungal activity against Candida albicans ATCC SC5314 assessed as induction of cell fracture at 10 nM/mL by polarizing microscopy. The note with it: dose 10.0 nmol/ml. In kind it is functional, organism-based. The method, boiled down:
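C. albicans ATCC SC5314 observed by polarizing microscopy over treatment time. Untreated, fluconazole- and naftifine-treated control groups were included. Cell density, dividing cells and cell fracture were assessed, with cell counts taken per field.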

The nature of series [14]: Inhibition of Candida albicans ATCC SC5314 SE incubated for 30 mins by spectrophotometric method. In short, it runs like this:
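Enzymes (SE, CYP51) extracted from C. albicans SC5314 using kits. 50 µg enzyme incubated with varying compound concentrations for 30 min at 37 °C in Tris pH 7.4, KCl, MgCl2, 2 mM NADPH, with squalene or eburicol as substrate. Reaction stopped with acetonitrile and centrifuged. Eburicol consumption (CYP51) read by HPLC. Squalene, after sulfuric acid/formaldehyde derivatization, read at 400 nm (SE). IC50 reported.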

The subject of series [15] is Candida albicans. Kind of series: Antifungal activity against Candida albicans ATCC SC5314 assessed as irregular cell structure at 4 ug/ml incubated for 72 hrs by TEM analysis. It is filed as functional, organism-based. The note with it: dose 4.0 µg/ml. The method, boiled down: (§3)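 C. albicans SC5314 suspension prepared per NCCLS protocol, exposed to compound at 4 μg/mL and incubated at 35 °C. Sampled at 72 h and 144 h, with a 0 h reference. Samples fixed at 4 °C in 3% glutaraldehyde, washed in PBS, stained with uranium/osmium for 30 min, and imaged by transmission electron microscopy.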

In series [16] the test system is Candida albicans. Kind of series: Antifungal activity against Candida albicans ATCC SC5314 assessed as disappearance of fungal cell boundaries at 4 ug/ml incubated for 72 hrs by TEM analysis. It is filed as functional, organism-based. To be noted: dose 4.0 µg/ml. In short, it runs like this: as §3
Series [17] relates to Candida albicans. Briefly: Antifungal activity against Candida albicans ATCC SC5314 assessed as appearance of disordered ridge arrangement in cytoplasm at 4 ug/ml incubated for 72 hrs by TEM analysis. In kind it is functional, organism-based. The note with it: dose 4.0 µg/ml. The method, boiled down: as §3
Series [18] deals with Candida albicans. Kind of series: Antifungal activity against Candida albicans ATCC SC5314 assessed as exfoliation of rough ER particles at 4 ug/ml incubated for 72 hrs by TEM analysis. It is filed as functional, organism-based. The note with it: dose 4.0 µg/ml. The method, boiled down: as §3
Series [19] concerns Candida albicans. Kind of series: Antifungal activity against Candida albicans ATCC SC5314 assessed as edema cavitation at 4 ug/ml incubated for 72 hrs by TEM analysis. In kind it is functional, organism-based. To be noted: dose 4.0 µg/ml. The method, boiled down:
as §3

The test system of series [20] is Candida albicans. Briefly: Antifungal activity against Candida albicans ATCC SC5314 assessed as cracked fungal cells at 4 ug/ml incubated for 144 hrs by TEM analysis. In kind it is functional, organism-based. To be noted: dose 4.0 µg/ml. The method, boiled down: as §3

For `O=C(NC(Cn1ccnc1)C(=O)NCc1ccncc1)c1ccc2ccccc2c1` (stereo unspecified), the Activity with Candida albicans SC5314 [1] is 4.8%; in series [2], “Non-Toxic”; with Candida albicans SC5314 [3], 14.5%; in the series with Candida albicans SC5314 [4], 68.4%; in the series with Candida albicans SC5314 [5] it was 10.9%; in [7], 108.6 IU/L. The Activity was 13.2% in the series with Candida albicans SC5314 [8], 7.53 um with Candida albicans [9], 3.8% in the series with Candida albicans SC5314 [11] and “Non-Toxic” in series [12]. Further, the MIC50 with Aspergillus fumigatus, with Candida albicans [6] and in the series with Candida albicans [10] was 4 µg/mL each time. The result with Candida albicans [13] was Active. Also, inhibition in [14] was half-maximal at 685 nM (IC50).
With `CC(NC(=O)c1cccc2ccccc12)C(=O)NC(Cn1ccnc1)C(=O)c1ccccc1` (stereo unspecified), the Activity is 5.8% with Candida albicans SC5314 [1]; “Non-Toxic” in [2]; 21.6% in the series with Candida albicans SC5314 [3]; 66.4% in the series on Candida albicans SC5314 [4]; 12.5% with Candida albicans SC5314 [5]; 112.3 IU/L in series [7]. Besides, the Activity was 10.8% in the series with Candida albicans SC5314 [8], 7.51 um in the series with Candida albicans [9], 2.8% in the series with Candida albicans SC5314 [11] and “Non-Toxic” in series [12]. The result with Candida albicans [15], with Candida albicans [16], in the series with Candida albicans [17], in the series on Candida albicans [18], in the series on Candida albicans [19] and in the series with Candida albicans [13] was Active. Further, in the series with Candida albicans [20], the outcome was Active. The results for the MIC50 with Aspergillus fumigatus, in the series with Candida albicans [6] and in the series with Candida albicans [10] were 4 µg/mL, 4 µg/mL and 2 µg/mL, respectively. In addition, 961 nM corresponded to half-maximal inhibition in [14] (IC50).
